In brackets after ≈: the same amount, converted by molar mass. Activity calls are given as the source filed them. The calls are words filed in the database; no cut-off is given here.
How the values were obtained:
Candida albicans [1] = assay: Antifungal activity against Candida albicans SC5314 after 24 hrs; type: functional
Outline: (§1)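 Overnight YPD cultures diluted in PBS (1/200 for C. albicans, 1/400 for C. glabrata). Cells treated with compound, or 2.5% DMSO as solvent control, for 24 h at 37 °C. CFUs then counted; MFC is the concentration giving 99% killing of the inoculum.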

Nakaseomyces glabratus = assay: Antifungal activity against Candida glabrata BG2 after 24 hrs; type: functional; outline: as §1
Aspergillus fumigatus = assay: Antifungal activity against Aspergillus fumigatus CBS 117202 after 24 hrs by two-fold dilution method; type: functional; details: CBS 117202, 24 h
Outline: (§2)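 Spores at 2×10^4 spores/mL in potato dextrose broth, incubated with a 2-fold compound dilution series for 24 h at 25 °C. Growth read by microspectrophotometry of the liquid cultures. MIC taken as the lowest concentration inhibiting fungal growth.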

[2] = Half life in human plasma; type: ADME, cell-free
Aspergillus flavus = assay: Antifungal activity against Aspergillus flavus CBS111.45 after 24 hrs by two-fold dilution method; type: functional; details: CBS111.45, 24 h; outline: as §2
[3] = tested on: Trichophyton mentagrophytes; assay: Fungicidal activity against Trichophyton mentagrophytes B70554; type: functional, organism-based
Outline: (§3)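 Inoculum of 10^3 CFU in RPMI-MOPS added to prediluted compound, highest concentration 64 µM. Growth read by resazurin fluorescence (ex 550, em 590 nm). IC50 is 50% growth inhibition versus untreated controls. Three independent replicates.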

Trichophyton rubrum = assay: Fungicidal activity against Trichophyton rubrum B68183; type: functional, organism-based; outline: as §3
Microsporum canis = assay: Fungicidal activity against Microsporum canis B68128; type: functional; outline: as §3
Sporothrix schenckii = assay: Fungicidal activity against Sporothrix schenckii B62482; type: functional, organism-based; outline: as §3
[4] = Cytotoxicity against human MRC5 SV2 cells after 72 hrs by fluorescence assay; type: cell-based
Outline: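 MRC-5 SV2 cells (10^4/well) grown in MEM with L-glutamine, NaHCO3 and 5% FCS. Incubated with compound 72 h at 37 °C, 5% CO2, then resazurin added for 24 h. Fluorescence read at ex 530, em 590 nm.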

Candida albicans [5] = assay: Fungicidal activity against CA2 high-persister Candida albicans clinical isolate; type: functional
[6] = Kinetic solubility of the compound at pH 7.4; type: physicochemical; details: buffer, read-out: Kinetic_solubility
[7] = Apparent permeability from apical to basolateral side in human Caco2 cells; type: ADME, cell-based; details: Caco-2
[8] = Apparent permeability from basolateral to apical side in human Caco2 cells; type: ADME, cell-based; details: Caco-2
[9] = Plasma protein binding in human; type: ADME, cell-free; details: read-out: PPB (converted)
[10] = Half life in simulated gastric fluid at pH 1.2; type: ADME
Outline: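 Stability in simulated gastric fluid containing 800000 Units/L pepsin at pH 1.2; half-life reported.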

[11] = Half life in simulated intestinal fluid […]; type: ADME
[12] = Half life in human liver microsomes; type: ADME
[13] = Half life in mouse liver microsomes; type: ADME
hERG (KCNH2) = hERG (KCNH2) (Homo sapiens, UniProt Q12809); assay: Inhibition of human ERG channel at 10 uM
Candida albicans [14] = assay: Antifungal activity against Candida albicans SC5314 infected in BALB/c mouse assessed as reduction in reduction in fungal load in kidney at 10 mg/kg/day, ip for 5 days relative to vehicle-treated control; type: functional, organism-based
Outline: (§4)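 BALB/c mice given cyclophosphamide 100 mg/kg at 4 days and 24 h before infection and at 3 days after. Infected IV with 2×10^3 SC5314 cells in saline. Dosed IP daily for 5 days from 16 h post-infection, in DMSO/0.5% methylcellulose (5/95). Organs taken on day 7, homogenized and plated on BHI agar (18 h, 37 °C). CFU/g compared with vehicle.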

Candida albicans [15] = assay: Antifungal activity against Candida albicans SC5314 infected in BALB/c mouse assessed as reduction in reduction in fungal load in spleen at 10 mg/kg/day, ip for 5 days relative to vehicle-treated control; type: functional, organism-based; outline: as §4
Candida albicans [16] = assay: Antifungal activity against Candida albicans SC5314 infected in BALB/c mouse assessed as reduction in reduction in fungal load in liver at 10 mg/kg/day, ip for 5 days relative to vehicle-treated control; type: functional, organism-based; outline: as §4
Saccharomyces cerevisiae [17] = assay: Antifungal activity against Saccharomyces cerevisiae BY4741 at 12.5 to 50 ug/ml after 24 hrs by Omnilog plate reader analysis; type: functional, organism-based
Outline: (§5)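 S. cerevisiae BY4741 from overnight YPD culture, 1/500 final dilution, in Biolog PM22–PM25 chemical sensitivity plates (96 conditions). Compound tested at 12.5 and 50 µg/mL. Plates incubated 24 h at 37 °C in the Omnilog reader.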

Saccharomyces cerevisiae [18] = assay: Antifungal activity against Saccharomyces cerevisiae BY4741 at 12.5 to 50 ug/ml after 24 hrs by Omnilog plate reader analysis in presence of sodium cyanide; type: functional, organism-based; outline: as §5
Saccharomyces cerevisiae [19] = assay: Antifungal activity against Saccharomyces cerevisiae BY4741 at 12.5 to 50 ug/ml after 24 hrs by Omnilog plate reader analysis in presence of sodium thiosulfate; type: functional, organism-based; outline: as §5
Saccharomyces cerevisiae [20] = assay: Antifungal activity against Saccharomyces cerevisiae BY4741 at 12.5 to 50 ug/ml after 24 hrs by Omnilog plate reader analysis in presence of chlortetracycline hydrochloride; type: functional, organism-based; outline: as §5
Saccharomyces cerevisiae [21] = assay: Antifungal activity against Saccharomyces cerevisiae BY4741 at 12.5 to 50 ug/ml after 24 hrs by Omnilog plate reader analysis in presence of potassium chromate; type: functional, organism-based; outline: as §5
Saccharomyces cerevisiae [22] = assay: Antifungal activity against Saccharomyces cerevisiae BY4741 at 12.5 to 50 ug/ml after 24 hrs by Omnilog plate reader analysis in presence of monothioglycerol; type: functional, organism-based; outline: as §5
CYP1A2 = target: T1, CYP1A2 (Homo sapiens, UniProt P05177); assay: Inhibition of CYP1A2 (unknown origin) at 10 uM; type: ADME
T1 sequence (P05177 whole entry): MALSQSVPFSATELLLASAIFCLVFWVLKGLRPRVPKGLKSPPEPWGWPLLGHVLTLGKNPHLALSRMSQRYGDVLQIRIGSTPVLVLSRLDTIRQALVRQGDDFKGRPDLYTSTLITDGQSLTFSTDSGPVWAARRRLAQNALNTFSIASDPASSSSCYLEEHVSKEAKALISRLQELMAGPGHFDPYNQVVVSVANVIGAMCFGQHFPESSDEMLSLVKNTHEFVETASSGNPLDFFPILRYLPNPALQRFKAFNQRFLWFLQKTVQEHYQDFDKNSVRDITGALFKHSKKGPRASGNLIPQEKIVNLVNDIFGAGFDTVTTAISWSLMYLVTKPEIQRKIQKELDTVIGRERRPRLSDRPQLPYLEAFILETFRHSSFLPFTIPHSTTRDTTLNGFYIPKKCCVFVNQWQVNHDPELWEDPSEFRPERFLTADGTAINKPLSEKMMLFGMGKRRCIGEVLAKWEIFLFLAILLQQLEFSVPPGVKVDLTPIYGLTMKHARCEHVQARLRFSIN

CYP2C9 = CYP2C9 (Homo sapiens, UniProt P11712); assay: Inhibition of CYP2C9 (unknown origin) at 10 uM; type: ADME
CYP2C19 = CYP2C19 (Homo sapiens, UniProt P33261); assay: Inhibition of CYP2C19 (unknown origin) at 10 uM; type: ADME
CYP2D6 = CYP2D6 (Homo sapiens, UniProt P10635); assay: Inhibition of CYP2D6 (unknown origin) at 10 uM; type: ADME
CYP3A4 = CYP3A4 (Homo sapiens, UniProt P08684); assay: Inhibition of CYP3A4 (unknown origin) at 10 uM; type: ADME
[23] = Drug metabolism in mouse liver microsomes at 10 uM after 90 mins by LC-MS/MS analysis; type: ADME; details: 1.5 h

Sequence of hERG (KCNH2) (Q12809 whole entry): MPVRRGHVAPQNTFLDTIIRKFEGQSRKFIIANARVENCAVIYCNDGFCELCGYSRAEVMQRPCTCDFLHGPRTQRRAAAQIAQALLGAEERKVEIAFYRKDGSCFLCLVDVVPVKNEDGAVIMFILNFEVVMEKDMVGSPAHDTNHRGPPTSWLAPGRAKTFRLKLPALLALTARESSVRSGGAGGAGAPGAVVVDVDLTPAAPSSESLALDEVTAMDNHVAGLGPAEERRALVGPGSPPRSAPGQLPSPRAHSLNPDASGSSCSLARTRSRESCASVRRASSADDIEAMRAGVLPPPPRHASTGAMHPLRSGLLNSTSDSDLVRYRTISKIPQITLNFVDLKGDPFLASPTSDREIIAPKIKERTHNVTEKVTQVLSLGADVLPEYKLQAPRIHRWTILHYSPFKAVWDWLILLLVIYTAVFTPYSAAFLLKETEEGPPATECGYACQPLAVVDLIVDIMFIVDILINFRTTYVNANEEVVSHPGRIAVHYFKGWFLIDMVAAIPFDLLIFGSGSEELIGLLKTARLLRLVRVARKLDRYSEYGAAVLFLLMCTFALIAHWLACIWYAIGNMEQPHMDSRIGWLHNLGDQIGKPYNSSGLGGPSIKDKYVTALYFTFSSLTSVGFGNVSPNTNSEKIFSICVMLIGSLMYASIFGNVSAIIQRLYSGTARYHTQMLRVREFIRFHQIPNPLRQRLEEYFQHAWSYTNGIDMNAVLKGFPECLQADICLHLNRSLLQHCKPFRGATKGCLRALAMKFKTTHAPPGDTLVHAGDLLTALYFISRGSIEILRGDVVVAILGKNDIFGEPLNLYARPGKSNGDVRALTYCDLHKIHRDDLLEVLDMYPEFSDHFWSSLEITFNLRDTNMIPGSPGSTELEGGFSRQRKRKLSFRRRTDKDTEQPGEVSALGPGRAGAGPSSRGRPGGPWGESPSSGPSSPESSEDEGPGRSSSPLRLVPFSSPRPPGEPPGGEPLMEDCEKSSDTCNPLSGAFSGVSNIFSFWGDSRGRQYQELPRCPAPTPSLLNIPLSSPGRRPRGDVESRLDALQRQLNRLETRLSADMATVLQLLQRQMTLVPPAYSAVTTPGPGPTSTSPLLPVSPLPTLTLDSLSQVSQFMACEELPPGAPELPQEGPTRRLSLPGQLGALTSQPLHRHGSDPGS
Sequence of CYP2C9 (P11712 whole entry): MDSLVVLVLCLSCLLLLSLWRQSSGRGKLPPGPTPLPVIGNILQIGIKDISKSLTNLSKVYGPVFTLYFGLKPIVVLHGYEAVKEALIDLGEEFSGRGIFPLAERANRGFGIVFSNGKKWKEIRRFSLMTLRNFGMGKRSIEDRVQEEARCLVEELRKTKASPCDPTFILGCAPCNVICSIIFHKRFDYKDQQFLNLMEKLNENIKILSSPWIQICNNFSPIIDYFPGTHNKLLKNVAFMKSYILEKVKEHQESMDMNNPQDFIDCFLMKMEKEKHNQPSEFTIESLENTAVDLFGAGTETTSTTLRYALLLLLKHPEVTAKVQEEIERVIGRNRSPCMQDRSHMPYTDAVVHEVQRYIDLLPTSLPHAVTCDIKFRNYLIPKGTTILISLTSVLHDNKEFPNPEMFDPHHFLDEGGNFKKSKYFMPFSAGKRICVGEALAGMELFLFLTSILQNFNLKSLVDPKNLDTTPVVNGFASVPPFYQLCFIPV
Sequence of CYP3A4 (P08684 whole entry): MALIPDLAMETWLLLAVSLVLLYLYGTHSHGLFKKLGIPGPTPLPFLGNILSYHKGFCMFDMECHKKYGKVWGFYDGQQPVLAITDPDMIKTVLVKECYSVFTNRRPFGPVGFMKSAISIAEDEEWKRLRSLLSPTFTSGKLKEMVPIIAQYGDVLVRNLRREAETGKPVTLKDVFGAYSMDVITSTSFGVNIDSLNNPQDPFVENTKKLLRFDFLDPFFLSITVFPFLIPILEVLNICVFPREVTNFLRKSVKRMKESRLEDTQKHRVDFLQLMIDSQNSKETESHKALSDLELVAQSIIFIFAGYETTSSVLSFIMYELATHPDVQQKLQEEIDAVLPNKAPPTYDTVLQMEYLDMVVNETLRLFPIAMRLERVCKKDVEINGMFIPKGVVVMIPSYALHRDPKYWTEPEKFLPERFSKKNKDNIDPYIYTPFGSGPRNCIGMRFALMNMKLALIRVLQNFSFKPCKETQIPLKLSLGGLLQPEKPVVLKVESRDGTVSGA
Sequence of CYP2C19 (P33261 whole entry): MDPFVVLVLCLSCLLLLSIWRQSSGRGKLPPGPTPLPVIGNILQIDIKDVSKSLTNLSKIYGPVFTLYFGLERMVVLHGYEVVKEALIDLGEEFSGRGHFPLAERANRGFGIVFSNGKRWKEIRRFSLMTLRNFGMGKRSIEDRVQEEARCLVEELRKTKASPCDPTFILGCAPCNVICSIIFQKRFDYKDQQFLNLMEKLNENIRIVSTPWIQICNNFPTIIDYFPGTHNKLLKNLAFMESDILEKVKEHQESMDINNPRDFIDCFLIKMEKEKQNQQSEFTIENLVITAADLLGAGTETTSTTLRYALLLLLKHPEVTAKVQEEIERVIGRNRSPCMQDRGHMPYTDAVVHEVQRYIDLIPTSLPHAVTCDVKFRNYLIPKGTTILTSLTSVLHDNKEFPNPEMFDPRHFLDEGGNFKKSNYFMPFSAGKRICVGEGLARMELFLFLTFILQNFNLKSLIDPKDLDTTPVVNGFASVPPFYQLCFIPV
Sequence of CYP2D6 (P10635 whole entry): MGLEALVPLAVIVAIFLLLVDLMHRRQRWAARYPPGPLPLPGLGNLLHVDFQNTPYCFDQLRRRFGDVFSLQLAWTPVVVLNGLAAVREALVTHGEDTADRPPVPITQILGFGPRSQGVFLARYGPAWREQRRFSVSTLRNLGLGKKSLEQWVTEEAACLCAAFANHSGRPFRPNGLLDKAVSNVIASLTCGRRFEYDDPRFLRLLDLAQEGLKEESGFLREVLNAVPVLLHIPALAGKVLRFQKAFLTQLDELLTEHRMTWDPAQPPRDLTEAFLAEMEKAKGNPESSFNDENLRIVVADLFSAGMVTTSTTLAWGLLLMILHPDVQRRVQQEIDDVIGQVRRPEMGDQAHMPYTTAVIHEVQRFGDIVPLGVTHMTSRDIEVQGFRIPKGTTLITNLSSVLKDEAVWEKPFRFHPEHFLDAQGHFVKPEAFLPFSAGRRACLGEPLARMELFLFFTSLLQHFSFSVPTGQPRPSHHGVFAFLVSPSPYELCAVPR

| Structure (SMILES) | MFC99 (Candida albicans [1]) [µg/mL] | MFC99 (Nakaseomyces glabratus) [µg/mL] | MIC (Aspergillus fumigatus) [µg/mL] | half-life [2] [min] | MIC (Aspergillus flavus) [µg/mL] | IC50 [3] [µg/mL] | IC50 (Trichophyton rubrum) [µg/mL] | IC50 (Microsporum canis) [µg/mL] | IC50 (Sporothrix schenckii) [µg/mL] | CC50 at 72 h [4] [µg/mL] | solubility kinetic [6] [µM] | Papp A→B [7] [×10⁻⁶ cm/s] | Papp B→A [8] [×10⁻⁶ cm/s] | fraction unbound [9] | half-life [10] [min] | half-life [11] [min] | half-life [12] [min] | half-life [13] [min] | inhibition at 10 µM (hERG (KCNH2)) [%] | Activity (Candida albicans [14]) | further results |
| --- | --- | --- | --- | --- | --- | --- | --- | --- | --- | --- | --- | --- | --- | --- | --- | --- | --- | --- | --- | --- | --- |
| CCN1CC(C)(C)OC(=O)C1CC(=O)NCc1cccc(-c2ccccc2)c1 (stereo not given) | 12.5 (≈ 32.9 µM) | 12.5 (≈ 32.9 µM) | ≤ 3.1 | > 240 | 25 (≈ 65.7 µM) | 3 (≈ 7.88 µM) | 0.7 (≈ 1.84 µM) | 2.4 (≈ 6.31 µM) | 2.7 (≈ 7.1 µM) | > 20 | 50 (≈ 19 µg/mL) | 22 | 13 | 0.003 | > 240 | 223 | 6 | 1 | 25.5 | Active | MFC (Candida albicans [5]): 12.5 µg/mL (≈ 32.9 µM); Activity (Candida albicans [15]): Active; Activity (Candida albicans [16]): Active; Activity (Saccharomyces cerevisiae [17]): Active; Activity (Saccharomyces cerevisiae [18]): inactive; Activity (Saccharomyces cerevisiae [19]): inactive; Activity (Saccharomyces cerevisiae [20]): inactive; Activity (Saccharomyces cerevisiae [21]): inactive; Activity (Saccharomyces cerevisiae [22]): inactive |
| CCN1CC(C)(C)OC(=O)C1CC(=O)Nc1ccc(C(C)C)cc1 (stereo not given) | 12.5 (≈ 37.6 µM) | 25 (≈ 75.2 µM) | 1.6 (≈ 4.81 µM) | > 240 | 12.5 (≈ 37.6 µM) | 10.6 (≈ 31.9 µM) | 6.3 (≈ 19 µM) | 6.6 (≈ 19.9 µM) | 11.8 (≈ 35.5 µM) | > 20 | 50 (≈ 16.6 µg/mL) | 65 | 35 | 0.061 | > 240 | > 240 | 29 | 6 | 11 | Active | inhibition at 10 µM (CYP1A2): < 40%; inhibition at 10 µM (CYP2C9): < 40%; inhibition at 10 µM (CYP2C19): < 40%; inhibition at 10 µM (CYP2D6): < 40%; inhibition at 10 µM (CYP3A4): < 40%; Drug metabolism [23]: metabolite_detected |

From ChEMBL document CHEMBL3407422, “2-(2-oxo-morpholin-3-yl)-acetamide derivatives as broad-spectrum antifungal agents” (J Med Chem, 2015)
